# Measured values from ChEMBL document CHEMBL3091366, “New 5-Aryl-1H-imidazoles display in vitro antitumor activity against apoptosis-resistant cancer models, including melanomas, through mitochondrial targeting” (J Med Chem, 2013).
# Values joined by “and” are separate entries in the source; they are usually repeats but may differ in a detail not shown here. Equal values may be shown once.
# Legend:
# SK-MEL-28 = experiment: Cytotoxicity against apoptotic-resistant human SK-MEL-28 cells assessed as growth inhibition after 72 hrs by MTT-based colorimetric assay; type: functional, cell-based
# Outline: (§1)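 MTT colorimetric assay, 72 h exposure to the fumarate salt. Read-out is reduction of MTT to formazan by living cells. IC50 is the concentration that reduces the whole cell population by 50%. Six replicates per condition. Where compounds were not tested on every line, apoptosis-sensitive lines were PC3, MCF-7, LoVo and B16F10, and apoptosis-resistant lines were U373, T98G, A549 and SK-MEL-28.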
# MCF7 = experiment: Cytotoxicity against apoptotic-sensitive human MCF7 cells assessed as growth inhibition after 72 hrs by MTT-based colorimetric assay; type: functional, cell-based; outline: as §1
# LoVo = experiment: Cytotoxicity against apoptotic-sensitive human LoVo cells assessed as growth inhibition after 72 hrs by MTT-based colorimetric assay; type: functional, cell-based; outline: as §1
# T98G = experiment: Cytotoxicity against apoptotic-resistant human T98G cells assessed as growth inhibition after 72 hrs by MTT-based colorimetric assay; type: functional, cell-based; outline: as §1
# [1] = Cytotoxicity against apoptotic-resistant human U373 cells assessed as growth inhibition after 72 hrs by MTT-based colorimetric assay; type: functional, cell-based, U-373MG ATCC; outline: as §1
# PC-3 = experiment: Cytotoxicity against apoptotic-sensitive human PC3 cells assessed as growth inhibition after 72 hrs by MTT-based colorimetric assay; type: functional, cell-based; outline: as §1
# A549 = experiment: Cytotoxicity against apoptotic-resistant human A549 cells assessed as growth inhibition after 72 hrs by MTT-based colorimetric assay; type: functional, cell-based; outline: as §1
# B16-F10 = experiment: Cytotoxicity against apoptotic-sensitive mouse B16F10 cells assessed as growth inhibition after 72 hrs by MTT-based colorimetric assay; type: functional, cell-based; conditions: B16-F10, 72 h; outline: as §1
SMILES,"IC50 (SK-MEL-28; Homo sapiens, SK-MEL-28, 72 h) [µM]","IC50 (MCF7; Homo sapiens, MCF7, 72 h) [µM]","IC50 (LoVo; Homo sapiens, LoVo, 72 h) [µM]","IC50 (T98G; Homo sapiens, T98G, 72 h) [µM]","IC50 ([1]; Homo sapiens, U373 MG, 72 h) [µM]","IC50 (PC-3; Homo sapiens, PC-3, 72 h) [µM]","IC50 (A549; Homo sapiens, A549, 72 h) [µM]",IC50 (B16-F10) [µM],IC50 (SK-MEL-28; sk-mel-28),IC50 (MCF7; mcf7),IC50 (LoVo; lovo),IC50 (T98G; t98g),IC50 ([1]; u-373mg atcc) [µM],IC50 (PC-3; pc-3),IC50 (A549; a549)
C=CCCCCOc1ccc(OC)cc1-c1cnc(OCCC=C)n1C,62,37,33,74,67,43,43,–,–,–,–,–,–,–,–
C=CCCCCCOc1ncc(-c2ccccc2OCCCCC=C)n1C,79,63,32,63,76,70,62,–,–,–,–,–,–,–,–
C=CCCCCOc1ncc(-c2cccc(OC)c2OC)n1C,27,28,11,35,–,36,43,27,–,–,–,–,–,–,–
C=CCCCCOc1cc(F)ccc1-c1cnc(OCCC=C)n1C,83,59,45,> 100,> 100,64,74,–,–,–,–,–,–,–,–
Cn1c2cnc1OCCCCCCCCCCCOc1ccccc1-2,47,41,32,56,48,36,36,–,–,–,–,–,–,–,–
C=CCCCCOc1cc2ccccc2cc1-c1cnc(OCCCCC=C)n1C,59,37,25,40,33,38,16,–,–,–,–,–,–,–,–
C=CCCCCOc1ccc(C)cc1-c1cnc(OCCC=C)n1C,83,53,41,94,33,59,59,–,–,–,–,–,–,–,–
C=CCCOc1ncc(-c2ccccc2OC)n1C,21,27,24,39,16,25,22,–,–,–,–,–,–,–,–
C=CCCOc1ccccc1-c1cnc(S(=O)(=O)c2ccccc2)n1C,60,67,32,> 100,> 100,42,73,–,–,–,–,–,–,–,–
COc1ccccc1-c1cnc(OCC(F)(F)C(F)(F)C(F)(F)C(F)(F)C(F)(F)F)n1C,66,63,51,78,–,72,83,38,–,–,–,–,–,–,–
C=CCCCCOc1ccc(F)cc1-c1cnc(OCCC=C)n1C,82,43,38,87,73,52,61,–,–,–,–,–,–,–,–
C=CCCCCOc1ncc(-c2cc(C(F)(F)F)ccc2OC)n1C,56,61,51,88,–,57,62,59,–,–,–,–,–,–,–
C=CCCCCOc1ccccc1-c1cnc(NC(=O)CCCC=C)n1C,7,22,10,22,7,11,8,–,–,–,–,–,–,–,–
C=CCCCCOc1cc2ccccc2cc1-c1cnc(OCCC=C)n1C,25,25,25,32,27,14,21,–,–,–,–,–,–,–,–
Cn1c2cnc1NC(=O)CCCCCCCCCOc1ccccc1-2,59,61,33,64,38,61,43,–,–,–,–,–,–,–,–
"Cn1c2cnc1OCCCCCCCCOc1ccccc1-2 (single isomer, unassigned; atropisomer)",–,–,–,–,–,–,–,–,64 µM and 66 µM,44 µM and 43 µM,37 µM and 63 µM,75 µM and 92 µM,71,49 µM and 57 µM,59 µM and 54 µM
C=CCCCCOc1ccccc1-c1cnc(OCCC=C)n1C,17,8,12,29,33,19,9,–,–,–,–,–,–,–,–
Cn1c2cnc1OCCCCCCCCCOc1ccccc1-2,72,71,34,74,78,61,69,–,–,–,–,–,–,–,–
Cn1c2cnc1OCCCCCCCCCCOc1ccccc1-2,31,24,33,41,31,31,48,–,–,–,–,–,–,–,–
Cn1c2cnc1OCCCCCCCCOc1cc3ccccc3cc1-2,23,19,16,32,24,25,26,–,–,–,–,–,–,–,–
